Eight compounds from ChEMBL document CHEMBL1781933, “Neurosteroid analogues. 16. A new explanation for the lack of anesthetic effects of δ(16)-alphaxalone and identification of a δ(17(20)) analogue with potent anesthetic activity” (J Med Chem, 2011) can be followed below.

As a reminder, the EC50 is the midpoint of the concentration-response curve.

Calls of active or inactive are those of the source. The rule behind the calls is not given here.

Experiment [1] concerns Xenopus laevis. Kind of experiment: Anesthetic effect on Xenopus laevis tadpole assessed as loss of righting reflex. The class given is functional, organism-based. A digest of the protocol:
(§1)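 Xenopus tadpoles were exposed to steroid at five or more concentrations, with 10 or more animals per concentration. Loss of righting or swimming reflex was scored. EC50 and Hill coefficient were fitted from the dose–response curves; mean ± SEM.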

Experiment [2] deals with Xenopus laevis. Kind of experiment: Anesthetic effect on Xenopus laevis tadpole assessed as loss of swimming reflex at 10 uM. The class given is functional, organism-based.
Experiment [3] has as its system Xenopus laevis. Kind of experiment: Anesthetic effect on Xenopus laevis tadpole assessed as loss of swimming reflex. The class given is functional, organism-based. The method in brief: as §1
Experiment [4] deals with Xenopus laevis. Kind of experiment: Anesthetic effect on Xenopus laevis tadpole assessed as loss of swimming reflex at 30 uM. The class given is functional, organism-based.
Experiment [5] has as its system Oocyte. Briefly: Activity at rat GABA-A receptor alpha1beta2gamma2L expressed in Xenopus oocytes assessed as increase in chloride current at 10 uM by electrophysiological Method relative to GABA. The class given is cell-based. A digest of the protocol:
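Direct gating measured without GABA. Current evoked by 10 µM steroid applied alone to oocytes expressing rat α1β2γ2L GABA-A receptors, expressed as a ratio to the current evoked by 2 µM GABA. Whole-cell recording. At least four oocytes per compound; mean ± SEM.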

The subject of experiment [6] is Oocyte. Kind of experiment: Activity at rat GABA-A receptor alpha1beta2gamma2L expressed in Xenopus oocytes assessed as potentiation of GABA-induced chloride current at 0.1 uM by electrophysiological Method relative to control. Format: cell-based. The method in brief: (§2)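 Oocytes expressing rat α1β2γ2L GABA-A receptors were recorded whole-cell. Compound at 0.1, 1 or 10 µM was co-applied with 2 µM GABA. Response is the current ratio with/without compound. At least four different oocytes per concentration; mean ± SEM.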

For experiment [7], the system named is Oocyte. Briefly: Activity at rat GABA-A receptor alpha1beta2gamma2L expressed in Xenopus oocytes assessed as potentiation of GABA-induced chloride current at 1 uM by electrophysiological Method relative to control. The class given is cell-based. The method in brief:
as §2

For experiment [8], the system named is Xenopus laevis. Kind of experiment: Anesthetic effect on Xenopus laevis tadpole assessed as loss of swimming reflex at 3 uM. The class given is functional, organism-based.
The test system of experiment [9] is Oocyte. Briefly: Activity at rat GABA-A receptor alpha1beta2gamma2L expressed in Xenopus oocytes assessed as potentiation of GABA-induced chloride current at 10 uM by electrophysiological Method relative to control. Format: cell-based. A digest of the protocol:
as §2

The test system of experiment [10] is Mus musculus. Briefly: Anesthetic effect in mouse assessed as loss of righting reflex at 8 mg/kg, iv. Format: functional, organism-based. Details: dose 8 mg/kg.
The subject of experiment [11] is Mus musculus. Briefly: Anesthetic effect in mouse assessed as duration of loss of righting reflex at 16 mg/kg, iv. Format: functional.
The test system of experiment [12] is Mus musculus. Briefly: Anesthetic effect in mouse assessed as immediate loss of righting reflex at 16 mg/kg, iv. Format: functional, organism-based. Also on record: dose 16 mg/kg.
The subject of experiment [13] is Mus musculus. Kind of experiment: Anesthetic effect in mouse assessed as time taken for recovery of righting effect and walking at 16 mg/kg, iv. Format: functional.
Experiment [14] relates to Mus musculus. Kind of experiment: Anesthetic effect in mouse assessed as duration of loss of righting reflex at 8 mg/kg, iv. The class given is functional.

Regarding `C[C@]12CC[C@@H](O)C[C@@H]1CC[C@@H]1[C@@H]2C(=O)C[C@]2(C)/C(=C/C#N)CC[C@@H]12`, the EC50 in [1] is 9.15 µM; in [3], 17.3 µM. In experiment [2], the outcome was Active. Besides, the outcome in [4] was inactive.

`C[C@]12CC[C@@H](O)C[C@@H]1CC[C@H]1[C@@H]3CC[C@H](CC#N)[C@@]3(C)CC(=O)[C@@H]12`: the fold change (FC) in experiment [5] came to 0.01; in experiment [6], 0.91; in [7], 1.13; in [9], 4.67. The 50% effective concentration (EC50) in experiment [1] came out at 3.58 µM. Also, the outcome in experiment [2] was inactive. In addition, the outcome in experiment [8] was Active.

Take `C[C@]12CC[C@@H](O)C[C@@H]1CC[C@H]1[C@@H]3CC[C@H](C=O)[C@@]3(C)CC(=O)[C@@H]12`: the concentration giving a half-maximal response (EC50) in experiment [1] was 3.98 µM. Further, in experiment [2], the result was inactive. Moreover, the outcome in experiment [8] was Active.

With `CC(=O)[C@H]1CC[C@H]2[C@@H]3CC[C@H]4C[C@H](O)CC[C@]4(C)[C@H]3C(=O)C[C@]12C` [ALFAXALONE], in experiment [10], the outcome was inactive. Moreover, the Time in [11] turned out to be 4 min; in [13], 1 min. The outcome in [12] was Active.

Turning to `C/C(C#N)=C1/CC[C@H]2[C@@H]3CC[C@H]4C[C@H](O)CC[C@]4(C)[C@H]3C(=O)C[C@]12C`, the fold change (FC) in experiment [5] is 0.05; in [6], 0.9; in experiment [7], 0.86; in experiment [9] it was 1.53. Further, the results for the EC50 in experiment [1] and in experiment [3] were 2.09 µM and 10 µM, respectively. For the same compound, the result in [2] was inactive. For the same compound, the outcome in experiment [8] was Active.

For `C/C(C#N)=C1\CC[C@H]2[C@@H]3CC[C@H]4C[C@H](O)CC[C@]4(C)[C@H]3C(=O)C[C@]12C`, the fold change (FC) in experiment [5] came to 0.04; in experiment [6], 0.9; in experiment [7] it was 1.52; in [9] it was 5.02. Also, the half-maximal effective concentration (EC50) in experiment [1] is 2.71 µM; in experiment [3], 5.48 µM. In addition, the result in [2] was inactive. Besides, the outcome in [8] was Active.

Consider `C[C@]12CC[C@@H](O)C[C@@H]1CC[C@@H]1[C@@H]2C(=O)C[C@]2(C)/C(=C\C#N)CC[C@@H]12`, for which the Time in experiment [11] was 4 min; in [14], 1.5 min. For the same compound, the outcome in [2] was inactive. The EC50 in experiment [3] was found to be 5.48 µM. Moreover, in experiment [8], the outcome was Active.

As to `C[C@]12CC[C@@H](O)C[C@@H]1CC[C@@H]1[C@@H]2C(=O)C[C@]2(C)C(C=O)=CC[C@@H]12`, the EC50 in experiment [1] came to 3.22 µM. The outcome in [2] was inactive. For the same compound, the result in experiment [8] was Active.
